How the values were obtained:
[1] = Plasma level data at a dose of 20 mg/kg, po after 4 hr; format: ADME, organism-based; parameters: dose 20 mg/kg, route oral; conditions: read-out: Plasma level
Outline: (§1)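 Male Lewis rats get a single iv or oral dose of the sodium salt, suspended in 0.4% (w/v) methyl cellulose. Plasma drug levels are measured by HPLC at the timed points and given as mean ± SD, n = 3.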

[2] = Plasma level data at a dose of 20 mg/kg, po after 12 hr; format: ADME, organism-based; parameters: dose 20 mg/kg, route oral; conditions: read-out: Plasma level; outline: as §1
Rattus norvegicus [3] = assay: Compound was tested in vivo for antiinflammatory activity against chronic adjuvant arthritic rat by therapeutic inhibition 1 degree paw after peroral administration of 1 mg/kg of dose; format: functional; conditions: route oral
[4] = Plasma level data at a dose of 20 mg/kg, iv after 1 hr; format: ADME, organism-based; parameters: dose 20 mg/kg, route intravenous; conditions: read-out: Plasma level; outline: as §1
[5] = Plasma level data at a dose of 20 mg/kg, iv after 2 hr; format: ADME, organism-based; parameters: dose 20 mg/kg, route intravenous; conditions: read-out: Plasma level; outline: as §1
Rattus norvegicus [6] = assay: Compound was tested for intestinal ulcerogenic effect in rats, activity expressed as ulcer incidence at a dose of 300 mg/kg; format: functional
Outline: (§2)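 Normal fed rats were gavaged once daily for three consecutive days at 10–300 mg/kg and killed 24 h after the last dose. Intestines were examined for ulcers, recording incidence per group of 8 and a lesion score (±SE).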

Rattus norvegicus [7] = assay: Compound was tested in vivo for antiinflammatory activity against chronic adjuvant arthritic rat by therapeutic inhibition 1 degree paw after peroral administration of 18 mg/kg of dose; format: functional; conditions: route oral
Rattus norvegicus [8] = assay: Compound was tested for intestinal ulcerogenic effect in rats, activity expressed as ulcer incidence at a dose of 100 mg/kg; format: functional; outline: as §2
Rattus norvegicus [9] = assay: Compound was tested for intestinal ulcerogenic effect in rats, activity expressed as lesion score at a dose of 100 mg/kg; format: functional; outline: as §2
Rattus norvegicus [10] = assay: Compound was tested for intestinal ulcerogenic effect in rats, activity expressed as ulcer incidence at a dose of 10 mg/kg; format: functional; outline: as §2
[11] = Plasma level data at a dose of 36 mg/kg, po after 0.5 hr; format: ADME, organism-based; parameters: dose 36 mg/kg, route oral; conditions: read-out: Plasma level; outline: as §1
[12] = Plasma level data at a dose of 36 mg/kg, iv after 2 hr; format: ADME, organism-based; parameters: dose 36 mg/kg, route intravenous; conditions: read-out: Plasma level; outline: as §1
[13] = Plasma level data at a dose of 36 mg/kg, iv after 0.5 hr; format: ADME, organism-based; parameters: dose 36 mg/kg, route intravenous; conditions: read-out: Plasma level; outline: as §1
Rattus norvegicus [14] = assay: Compound was tested for intestinal Ulcerogenic effect in rats, activity expressed as lesion score at a dose of 300 mg/kg; format: functional; outline: as §2
Rattus norvegicus [15] = assay: Compound was tested in vivo for antiinflammatory activity against chronic adjuvant arthritic rat by therapeutic percentage inhibition 1 degree paw after peroral administration of 30 mg/kg of dose; format: functional

CC(C)=CCc1c(O)n(Cc2ccccc2)c2nc3c(c(=O)n(C)c(=O)n3C)n2c1=O
concentration at 4 h [1]: 39 µg/mL | concentration at 12 h [2]: 26.7 µg/mL | inhibition in vivo at 1 mg/kg (Rattus norvegicus [3]): 0% | concentration at 1 h [4]: 74.7 µg/mL | concentration at 2 h [5]: 53.8 µg/mL

CC(C)=CCc1c(O)n(Cc2ccc(F)cc2)c2nc3c(c(=O)n(C)c(=O)n3C)n2c1=O
Ulcer incidence (Rattus norvegicus [6]): 2 number/group | inhibition in vivo at 18 mg/kg (Rattus norvegicus [7]): 39% | Ulcer incidence (Rattus norvegicus [8]): 0 number/group | Lesion length (Rattus norvegicus [9]): 0 mm rat-1 | Ulcer incidence (Rattus norvegicus [10]): 0 number/group

CCCc1c(O)n(Cc2ccc(F)cc2)c2nc3c(c(=O)n(C)c(=O)n3C)n2c1=O
concentration at 0.5 h [11]: 45.1 µg/mL | concentration at 2 h [12]: 128 µg/mL | concentration at 0.5 h [13]: 107 µg/mL | Lesion score (Rattus norvegicus [14]): 0 mm rat-1 | inhibition in vivo at 30 mg/kg (Rattus norvegicus [15]; Rattus norvegicus, po): 47% | Inhibition (Rattus norvegicus [15]; route oral, 30 mg/kg): 47%

Reference: ChEMBL document CHEMBL1123282, “Antiinflammatory activity of substituted 6-hydroxypyrimido[2,1-f]purine-2,4,8(1H,3H,9H)-triones. Atypical nonsteroidal antiinflammatory agents” (J Med Chem, 1986)
